# CHO parental Ca: ATP-evoked calcium signal inhibitors, parental CHO, primary screen, counter-screen for OX1R antagonist project, cell-based, fluorescence, Fluo-8 calcium dye; parental CHO-K1, ATP-induced calcium, Fluo-8 fluorescence; inhibition, % at 5.6 µM; 330,000 compounds, 0.63% hits;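 active means inhibition above that plate's mean sample inhibition plus 3 SD, cut at about 26% in these data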;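 further: 0% = ATP-challenged DMSO wells and 100% = DMSO wells without ATP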
#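 Material: Parental CHO cells | Reagent: ATP | Compound dosing: Single nominal dose of 5.6 µM per compound | Detection: Intracellular calcium via Fluo-8 no-wash fluorescent dye | Read-out: % inhibition of ATP-induced calcium mobilization | Benchmarks: Low control ATP plus DMSO, high control DMSO only | Replicates: Singlicate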
# OX1R antag-1: antagonists of human orexin 1 receptor (OX1R); Orexin/Hypocretin receptor type 1 (Homo sapiens), O43613; OX1R-expressing cells, FRET antagonist read-out; inhibition, % at 6.6 µM; 330,000 compounds, 1.8% hits; AID 485270, 2010; in the data active means inhibition mostly above about 38%, no sharp cut-off; inactive means mostly below about 40%;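 further: 0% = agonist challenge alone and 100% = reference antagonist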
# GPR7 antagonist: GPR7 receptor antagonists, primary screen, cell-based, fluorescence, single concentration. Neuropeptides B/W receptor type 1 (Homo sapiens), P48145. GPR7-expressing cells, fluorescence antagonist assay. inhibition, % at 4.4 µM. 290,000 compounds, 1.1% hits. AID 1861, 2009; in the data active means inhibition above about 16%, passing the limit was not always enough;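 further: cells stimulated with the agonist NPW; 0% = agonist with vehicle and 100% = vehicle without agonist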
# Target sequence (P48145 whole entry, looked up): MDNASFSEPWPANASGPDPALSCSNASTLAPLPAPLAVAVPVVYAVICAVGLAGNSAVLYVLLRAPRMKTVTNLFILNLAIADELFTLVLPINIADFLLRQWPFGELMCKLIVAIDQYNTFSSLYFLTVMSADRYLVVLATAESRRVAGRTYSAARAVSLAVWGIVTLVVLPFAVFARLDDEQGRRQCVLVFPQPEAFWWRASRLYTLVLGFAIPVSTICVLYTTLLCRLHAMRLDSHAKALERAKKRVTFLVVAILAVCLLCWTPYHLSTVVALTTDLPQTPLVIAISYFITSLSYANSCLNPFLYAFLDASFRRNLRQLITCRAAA
# OX1R antag-2: OX1R (HCRTR1) antagonists, primary screen, fluorescence, CHO/OX1R cells, Fluo-8 calcium, orexin A | Orexin/Hypocretin receptor type 1 (Homo sapiens), O43613 | Fluo-8 calcium fluorescence | inhibition, % at 5 µM | 330,000 compounds, 0.43% hits;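 active means inhibition above its plate's threshold, mean inhibition of all tested compounds on the plate plus 3 SD, cut at about 37% in these data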;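 further: 0% = orexin A challenge wells and 100% = SB-334867-A antagonist wells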
# TAAR1 antag: human TAAR1 antagonists, primary screen, Fluo-8 calcium fluorescence, CHO RD-HGA16 cells | Trace amine-associated receptor 1 (Homo sapiens), Q96RJ0 | antagonist | inhibition, % at 3 µM | 360,000 compounds, 1.5% hits;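 active means inhibition above a per-plate cutoff, the mean inhibition of test compounds on that plate plus 3 SD, cut at about 49% in these data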;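 further: 0% = DMSO plus EC80 beta-PEA response and 100% = DMSO alone without agonist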
#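 Assay system: RD-HGA16 CHO cells with stable hTAAR1 and Gα16 / Reagent: EC80 β-phenethylamine stimulus / Doses: 3 µM, single point / Timing: dye loading 75 min at 37 °C, then 30 min room temperature / Measured by: Fluo-8 intracellular calcium dye fluorescence, real-time kinetic reads / Controls: vehicle wells and EC80 agonist wells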
# TAAR1 ag: human TAAR1 agonists, primary screen, Fluo-8 calcium fluorescence, CHO RD-HGA16 cells. Trace amine-associated receptor 1 (Homo sapiens), Q96RJ0. vehicle wells 0%, saturating PEA agonist 100%. activation, % at 3 µM. 360,000 compounds, 0.99% hits. AID 624467, 2012;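 active means activation above the mean activation of all test compounds in the run plus 3 SD, cut at about 38% in these data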
#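 Signal – calcium-sensitive Fluo-8 signal, excitation 470-495, emission 515-575 nm · System – RD-HGA16 (CHO) cells co-expressing Gα16 and hTAAR1 · Incubation – 17-24 h seeding, 75 min 37 °C dye, 30 min RT · Compound dosing – 3 µM single concentration · Repeats – no replicates (n 1)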
# The depositor's hits bear a star; nt = no result given. Rows were chosen to be rich in hits. Some 4.5% of all compounds tested hit in one or more screens of this group.
SMILES,CHO parental Ca,OX1R antag-1,GPR7 antagonist,OX1R antag-2,TAAR1 antag,TAAR1 ag
COc1ccc(COCC(O)CN2CCC(CN3C(=O)c4cccc5cccc(c45)C3=O)CC2)cc1OC (centres undefined),-27,49*,-2,-18,-13,4
CN(C)c1ccc(/C=C/C(=O)c2cccnc2)cc1,49*,4,12,68*,9,32
CC(=O)Nc1ccc(Nc2nc(-c3cc4ccccc4oc3=O)cs2)cc1,nt,nt,-10,nt,55*,11
Cc1cccc(C)c1N=Nc1c(C)cc(O)cc1C,60*,-1,-31,6,-2,7
Cc1ccc(N=C2NC(=O)c3cc([N+](=O)[O-])ccc32)cc1,9,56*,3,-1,-15,-2
CC(O)[C@H]1CC[C@H]2[C@@H]3CC[C@H]4C[C@@H](O)CC[C@]4(C)[C@H]3/C(=N/O)C[C@]12C (some centres undefined),-1,9,nt,6,11,11
O=c1c(-c2ccccc2)c(O)nc(SCCN2CCOCC2)n1-c1ccccc1,-7,8,-4,-3,-11,2
CCN(C(=O)COC(=O)/C(C#N)=C/c1cc(C)n(CCOC)c1C)c1c(N)n(Cc2ccccc2)c(=O)[nH]c1=O,nt,nt,nt,nt,8,2
COc1cc(/C=C/c2ccc3cccc(O)c3n2)c(Br)cc1O,45*,7,-8,19,12,10
Cc1cccc(Cn2cnc3c(nnn3Cc3ccccc3F)c2=O)c1,-1,3,13,17,60*,18
O=C1CCCC/C1=C\Nc1ccc(C(=O)O)c(O)c1,-1,12,-16,5,-8,-1
COCCNc1nc(NCc2cccs2)nc2ccsc12,nt,nt,nt,nt,104*,122*
O=S(=O)(Nc1ccc(C(O)(C(F)(F)F)C(F)(F)F)cc1)c1cccc2ccccc12,nt,nt,nt,nt,26,4
O=[N+]([O-])c1ccccc1S(=O)(=O)N1CCN(Cc2ccsc2)CC1,-11,9,-9,-15,4,4
c1ccc(CCN(Cc2ccccc2)Cc2nc(C3CC3)no2)cc1,-27,14,1,-49,-5,38*
O=C(CN1C(=O)c2ccc([N+](=O)[O-])cc2C1=O)NCc1ccc(C(=O)O)cc1,0,62*,-1,-12,-4,2
COC(=O)C1=C(C)N(C)C(=NCc2cc(OC)c(OC)c(OC)c2)NC1c1cccc(C(F)(F)F)c1 (centres undefined),nt,nt,nt,nt,-25,4
COc1ccc2cc(/C=N/NC(=O)CN(c3ccccc3OC)S(=O)(=O)c3ccccc3)c(Cl)nc2c1,nt,nt,nt,nt,15,10
COc1cc(/C=C(\CC(=O)O)c2nc3ccccc3s2)ccc1OCC(=O)Nc1ccccc1F,nt,nt,nt,nt,2,-3
O=C(COC(=O)/C=C/c1ccccc1Cl)NCCNC(=O)COC(=O)/C=C/c1ccccc1Cl,-11,18,-10,-17,12,1
CCOC(=O)CC1Sc2ccccc2NC1=S (centres undefined),-5,5,-15,-5,-8,6
Cc1ccc2cc3cc(C(=O)NCCCN4CCCC4=O)oc3nc2c1,-8,22,-1,-15,-13,-1
CCOC(=O)c1nn(-c2cccc(OC)c2)c(-c2ccccc2)c1C(=O)c1ccccc1,-15,55*,0,2,56*,0
COCCNC(=O)C1CCCN(S(=O)(=O)c2cccc3nsnc23)C1 (centres undefined),-11,48*,5,-3,-14,0
O=C(COc1ccccc1Cc1ccccc1)Nc1cccnc1,-18,12,nt,-19,9,4
O=C(C[C@@H]1C[C@H]2c3cc(NC(=O)Nc4ccccc4F)ccc3O[C@H]2[C@H](CO)O1)NCC(F)(F)F,nt,nt,nt,nt,-8,1
COc1ccc(CN(C)C(=O)COC(=O)c2cnc(Cl)c(Cl)c2)cc1,-18,6,nt,-3,-8,1
CCOc1cc(CNCCCN2CCOCC2)cc(Br)c1OCc1ccccc1Cl,-5,6,39*,-1,-9,23
